# E coli WT exp: growth inhibitors of E. coli BW25113 wild type; hit rate 0.15% among 98,000; growth inhibition, % at 100 µM; OD600 absorbance;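 active = growth inhibition above about 50% at one test dose, limit read from the data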;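 also: growth measured after 20 h incubation at 37 °C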
# PostGolgi yeast: growth inhibition of a yeast mutant, post-Golgi transport screen. post-Golgi transport phenotypic cell assay. inhibition, % at 10 µM. hit rate 0.9% among 98,000. AID 739;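 also: yeast cells grown in 1536-well plates; yeast grown about 18 h at 30C before absorbance read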
# PostGolgi ctrl: inhibits growth of the yeast control strain; efflux-deficient yeast background strain, growth absorbance A615, 16 h; inhibition, % at 10 µM; hit rate 5% among 98,000; AID 738
# Ecoli tolC: blocks growth of E. coli BW25113 tolC mutant | OD615 | growth inhibition, % at 10 µM (by protocol) | hit rate 2.2% among 65,000;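 active = growth inhibition at or above a cutoff equal to the mean over every tested compound plus 3 SD, cut at about 60% in these data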;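 also: growth measured after 20 h incubation at 37 °C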
#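 Test system: E. coli BW25113 ΔtolC::kan bacteria; incubation: 37 °C, 20 h exposure; medium: LB broth supplemented with 50 µg/mL kanamycin; read-out basis: percent growth inhibition; signal: A615 absorbance measurement; compound: 10 µM final, single dose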
# Her2 expr inh: inhibitors of human Her2 kinase expression; P04626; SKBR-3 HER2 protein level, AlphaScreen, 18-24 h; active compounds read low; HER2 level % of control, % at 10 µM; hit rate 0.69% among 65,000; AID 645;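 active = HER2 level under 5% of the carrier-only control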;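 also: 100% = DMSO carrier and 0% = 500 nM PU-H71 HSP90 inhibitor; lower value means stronger loss of Her2 protein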
# Starred values were filed as active, the others as inactive; . = not tested or not shown. This is a sample that favours compounds with a hit; in the whole collection about 6.6% have one here. Rule as the data show it, unless noted: active = inhibition above about 30%; inactive = the rest.
SMILES,E coli WT exp,PostGolgi yeast,PostGolgi ctrl,Ecoli tolC,Her2 expr inh
CCc1nc(C)ccc1OCC(=O)O,-4.0,23.4,18.3,-5.7,141.5
S=c1[nH]nc(C2CCCCC2)n1/N=C/C=C/c1ccccc1,7.0,20.0,30.5*,.,.
Cc1ccccc1-n1nc2c(c1NC(=O)c1cc3ccccc3oc1=O)CS(=O)(=O)C2,-8.0,-3.2,22.1,-9.4,1.1*
COc1ccc(NS(=O)(=O)c2ccc(SC)cc2)cc1,16.0,7.2,50.2*,24.5,55.3
CCn1c(SCC(=O)NCc2cccs2)nnc1-c1ccncc1,-4.0,6.4,14.6,-7.2,111.5
Cc1ccccc1-n1nnnc1SC1CCOC1=O (configuration not stated),3.0,-1.7,35.1*,-4.9,104.1
O=C(c1ccco1)N(Cc1ccc([N+](=O)[O-])cc1)c1ccc(Cl)cc1,-14.0,-1.3,40.1*,.,.
Cc1cc(C)cc(NC(=S)N2CCC(c3nc4ccccc4s3)CC2)c1,-3.0,-4.8,11.2,.,.
CCCN(CCC)CCNC(=O)C(NS(=O)(=O)c1ccc2c(c1)CCC(=O)N2)c1ccccc1 (configuration not stated),6.0,-15.5,31.3*,-10.3,95.7
CCOC(=O)N1CCN(S(=O)(=O)c2ccc(OC)c(Cl)c2Cl)CC1,-3.0,12.6,12.9,3.4,103.5
O=C(CSc1nnc(Cc2cccs2)n1Cc1ccco1)Nc1cccc(Cl)c1,-4.0,10.5,2.0,8.4,116.7
Cc1ccc(Cn2ccc(NC(=O)CCSc3nc(-c4ccco4)cc(C(F)(F)F)n3)n2)cc1,-23.0,2.0,49.8*,30.5,89.3
Cc1cc(Br)ccc1NC(=O)CCN1C(=O)c2ccncc2C1=O,-4.0,8.6,32.7*,-10.2,68.6
COc1c(N2CCNC(C)C2)c(F)cc2c(=O)c(C(=O)O)cn(C3CC3)c12 (configuration not stated),.,.,.,96.7*,96.8
COc1cccc(Oc2cnc(N)nc2-c2ccc(OC)cc2O)c1,1.0,-1.5,5.8,33.5,103.7
O=C(Cc1cccs1)N1CCCC(c2nc3c(nnn3Cc3cccc(Cl)c3)c(=O)[nH]2)C1 (configuration not stated),-4.0,1.2,3.2,19.7,74.8
COc1ccc(C2=NOC(C(=O)Nc3cc(C)on3)C2)cc1 (configuration not stated),2.0,3.7,35.2*,.,.
CCOC(=O)C1CCCN(CC(=O)Nc2c(C(=O)OC)[nH]c3ccc(Cl)cc23)C1 (configuration not stated),10.0,-9.7,39.1*,13.4,84.1
FC(F)C(F)(F)C(F)(F)C(F)(F)c1cc(-c2ccccc2)n[nH]1,22.0,1.0,46.4*,41.8,93.4
CC(=O)Nc1ccc(NS(=O)(=O)c2ccc3ccccc3c2)cc1,-2.0,-6.1,4.2,.,.
O=C1CC(SC(=Nc2ccccc2)Nc2ccccc2)C(=O)N1c1cccc2ccccc12 (configuration not stated),0.0,-5.3,18.6,.,.
COc1ccc(-c2cc(C(F)(F)F)nc(N3CCOCC3)n2)cc1,0.0,-3.1,18.9,.,.
O=C1C=C(Nc2ccc(Cl)cc2)CC(c2ccc(Cl)cc2)C1 (configuration not stated),-5.0,7.7,52.3*,.,.
Cc1cc(OCCCC(=O)N2CCCCC2)cc(C)c1Cl,0.0,-4.0,8.6,63.1*,97.9
Brc1ccc(-c2cn3nc4c(nc3n2)CCCC4)cc1,-4.0,15.2,19.9,.,.
SMILES,E coli WT exp,PostGolgi yeast,PostGolgi ctrl,Ecoli tolC,Her2 expr inh
c1ccc(-c2nnc3sc(CN4CCc5ccccc54)cn23)cc1,4.0,-7.4,16.7,11.7,74.4
CC(C)=C(C#N)c1nc2ccccc2s1,2.0,-3.2,8.9,0.6,115.2
CCc1nnc(NC(=O)C2Cc3ccccc3CN2S(=O)(=O)c2cccs2)s1 (configuration not stated),-6.0,-4.8,14.1,18.5,103.0
COc1ccc(OCC(O)Cn2c(=N)n(Cc3ccccc3)c3ccccc32)cc1 (configuration not stated),25.0,1.1,-4.4,66.2*,56.5
O=C(NCc1ccccc1)c1c[nH]c2ccc(S(=O)(=O)Nc3ccc4c(c3)OCCO4)cc2c1=O,-14.0,-7.2,-1.8,61.2*,93.7
COc1ccc(/C=N/c2oc(-c3ccccc3)cc2C#N)cc1OC,5.0,5.8,4.5,.,.
Cc1cc2ncn(/N=C/c3ccc([N+](=O)[O-])o3)c2cc1C,7.0,7.1,51.5*,.,.
O=C(CSc1nnc(Cc2cccs2)n1Cc1ccco1)Nc1cc(Cl)cc(Cl)c1,-24.0,-16.0,35.0*,90.8*,72.6
CN(c1ccccc1)c1nc(N2CCCC2)nc(-n2ccnc2)n1,12.0,104.5*,90.5*,96.2*,103.3
Brc1ccc(-c2nc3ncccn3c2NC2CCCCC2)o1,-3.0,4.2,45.4*,.,.
Cc1ccc2nc(Nc3ccc4[nH]c(=O)[nH]c4c3)c(-n3nc(C)cc3C)nc2c1,-5.0,-2.4,31.3*,23.4,30.4
O=C(N1CCN(c2ccccc2F)CC1)C12CC3CC(CC(C3)C1)C2,10.0,0.0,14.3,88.9*,57.9
CCc1nc(NCCCn2ccnc2)c2oc3ccccc3c2n1,3.0,-3.0,32.5*,-0.2,88.4
Cc1ccccc1NC(=O)CC1(c2ccc(N(C)C)cc2)C(=O)c2ccccc2C1=O,-3.0,-9.2,1.7,.,.
Cc1nc2ccc(NC(=O)NCCCO)cc2s1,3.0,-2.0,6.5,.,.
CC1=CC(C)(C)N(C(=O)CSc2nnc(N)s2)c2c(C)cc(C)cc21,1.0,6.6,21.8,.,.
O=S(=O)(NCc1cn2ccsc2n1)c1ccc(Oc2ccccc2)cc1,-5.0,8.0,5.1,0.7,67.0
Oc1ccccc1-c1cc(C(F)(F)C(F)F)nc(-c2ccccc2)n1,-7.0,9.6,-1.7,-14.2,120.4
Cc1sc2nc(C(C)Nc3ccccc3N3CCOCC3)[nH]c(=O)c2c1C (configuration not stated),-4.0,-15.9,10.8,24.8,58.7
c1ccc(-c2nc(CSc3nnnn3-c3ccccc3)cs2)cc1,-7.0,-13.2,48.8*,54.6,95.3
C=CCSc1nnc(-c2c[nH]c3ccccc23)n1CC,0.0,-1.0,1.3,-7.2,.
Cc1ccc(-c2nc3ncccn3c2NC2CCCC2)o1,0.0,6.1,9.0,9.7,76.8
O=C(c1ccc(Cl)cc1)N1CCCC(c2ccccc2)=N1,2.0,13.9,36.0*,.,.
C/C(=N/NS(=O)(=O)c1ccc(Cl)cc1)c1cccc(NC(=O)c2ccc(Cl)cc2Cl)c1,-6.0,-4.4,2.3,.,.
COc1ccc(S(=O)(=O)Nc2ccc(O)c3ccccc23)cc1,.,.,.,9.1,3.4*
CCN1CCN(C(C(=O)NC2CCCCC2)c2ccc(Cl)cc2)CC1 (configuration not stated),-2.0,-2.0,-6.6,.,.
Cc1cccc(C)c1Nc1nnc(SCc2cc([N+](=O)[O-])cc3c2OCOC3)s1,-10.0,4.4,33.4*,.,.
Cc1ccc(C)c(-n2c(CNc3ccc(F)cc3)nnc2SCC(N)=O)c1,-5.0,0.2,4.5,0.0,99.3
CC(C)C(=O)NC(c1ccco1)c1ccc2cccnc2c1O (configuration not stated),25.0,2.1,32.5*,6.2,49.7

# Source: PubChem BioAssay
